# Results from ChEMBL document CHEMBL1671676, “In vitro activity of nemonoxacin, a novel nonfluorinated quinolone, against 2,440 clinical isolates” (2009).
# Columns and labels:
# Assay type in all cases: functional
# [1] = system: Stenotrophomonas maltophilia; assay: Antibacterial activity against Stenotrophomonas maltophilia assessed as percent cumulative susceptible isolates at minimum inhibitory concentration of 0.06 ug/ml by CLSI broth microdilution method; set-up: scale not given: the % may be the effect or the level left
# [2] = system: Stenotrophomonas maltophilia; assay: Antibacterial activity against Stenotrophomonas maltophilia assessed as percent cumulative susceptible isolates at minimum inhibitory concentration of 8 ug/ml by CLSI broth microdilution method; set-up: scale not given: the % may be the effect or the level left
# [3] = system: Staphylococcus aureus; assay: Antibacterial activity against methicillin-resistant Staphylococcus aureus assessed as percent cumulative susceptible isolates at minimum inhibitory concentration of 8 ug/ml by CLSI broth microdilution method; set-up: scale not given: the % may be the effect or the level left
# [4] = system: Enterococcus faecium; assay: Antibacterial activity against Enterococcus faecium assessed as percent cumulative susceptible isolates at minimum inhibitory concentration of 1 ug/ml by CLSI broth microdilution method; set-up: scale not given: the % may be the effect or the level left
# [5] = system: Staphylococcus epidermidis; assay: Antibacterial activity against methicillin-resistant Staphylococcus epidermidis assessed as percent cumulative susceptible isolates at minimum inhibitory concentration of […] by CLSI broth microdilution method; set-up: scale not given: the % may be the effect or the level left
# [6] = system: Streptococcus pneumoniae; assay: Antibacterial activity against Streptococcus pneumoniae assessed as percent cumulative susceptible isolates at minimum inhibitory concentration of <=0.008 ug/ml by CLSI broth microdilution method; set-up: scale not given: the % may be the effect or the level left
# [7] = system: Proteus mirabilis; assay: Antibacterial activity against Proteus mirabilis assessed as percent cumulative susceptible isolates at minimum inhibitory concentration of […] by CLSI broth microdilution method; set-up: scale not given: the % may be the effect or the level left
# [8] = system: Enterococcus faecalis; assay: Antibacterial activity against Enterococcus faecalis assessed as percent cumulative susceptible isolates at minimum inhibitory concentration of 0.03 ug/ml by CLSI broth microdilution method; set-up: scale not given: the % may be the effect or the level left
# [9] = system: Enterococcus faecalis; assay: Antibacterial activity against Enterococcus faecalis assessed as percent cumulative susceptible isolates at minimum inhibitory concentration of 0.06 ug/ml by CLSI broth microdilution method; set-up: scale not given: the % may be the effect or the level left
# [10] = system: Enterococcus faecalis; assay: Antibacterial activity against Enterococcus faecalis assessed as percent cumulative susceptible isolates at minimum inhibitory concentration of 4 ug/ml by CLSI broth microdilution method; set-up: scale not given: the % may be the effect or the level left
# [11] = system: Pseudomonas aeruginosa; assay: Antibacterial activity against Pseudomonas aeruginosa assessed as percent cumulative susceptible isolates at minimum inhibitory concentration of 4 ug/ml by CLSI broth microdilution method; set-up: scale not given: the % may be the effect or the level left
# [12] = system: Stenotrophomonas maltophilia; assay: Antibacterial activity against Stenotrophomonas maltophilia assessed as percent cumulative susceptible isolates at minimum inhibitory concentration of […] by CLSI broth microdilution method; set-up: scale not given: the % may be the effect or the level left
# [13] = system: Stenotrophomonas maltophilia; assay: Antibacterial activity against Stenotrophomonas maltophilia assessed as percent cumulative susceptible isolates at minimum inhibitory concentration of 32 ug/ml by CLSI broth microdilution method; set-up: scale not given: the % may be the effect or the level left
# [14] = system: Staphylococcus aureus; assay: Antibacterial activity against hospital-associated methicillin-resistant Staphylococcus aureus by CLSI M7-A7 broth microdilution method
# How it was run: (§1)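 Clinical isolates tested by CLSI broth microdilution using 96-well panels of doubling drug dilutions in cation-adjusted Mueller-Hinton broth with 5% lysed horse blood. MIC was read from these panels. Panel quality control used CLSI ATCC strains, including S. pneumoniae 49619, S. aureus 29213, E. faecalis 29212 and E. coli 25922. Cumulative percentages of isolates were tabulated at each MIC.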
# [15] = system: Staphylococcus aureus; assay: Antibacterial activity against community-associated methicillin-resistant Staphylococcus aureus by CLSI M7-A7 broth microdilution method; how it was run: as §1
# [16] = system: Streptococcus pneumoniae; assay: Antibacterial activity against Streptococcus pneumoniae by CLSI M7-A7 broth microdilution method
# How it was run: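 Broth microdilution per CLSI guidelines on clinical isolates, using panels of doubling drug dilutions in cation-adjusted Mueller-Hinton broth with 5% lysed horse blood. MIC read per CLSI, and cumulative percentage of isolates inhibited at each concentration tabulated.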
# [17] = system: Enterococcus faecalis; assay: Antibacterial activity against Enterococcus faecalis by CLSI M7-A7 broth microdilution method
# [18] = system: Pseudomonas aeruginosa; assay: Antibacterial activity against Pseudomonas aeruginosa by CLSI M7-A7 broth microdilution method
# [19] = system: Stenotrophomonas maltophilia; assay: Antibacterial activity against Stenotrophomonas maltophilia by CLSI M7-A7 broth microdilution method
# [20] = Ratio of fAUC (0 to 24 hrs) in in vitro PK/PD model at 750 mg to MIC for Staphylococcus epidermidis
# [21] = system: Staphylococcus aureus; assay: Antibacterial activity against methicillin-resistant Staphylococcus aureus assessed as percent cumulative susceptible isolates at minimum inhibitory concentration of 0.03 ug/ml by CLSI broth microdilution method; set-up: scale not given: the % may be the effect or the level left; how it was run: as §1
# [22] = system: Staphylococcus aureus; assay: Antibacterial activity against methicillin-resistant Staphylococcus aureus assessed as percent cumulative susceptible isolates at minimum inhibitory concentration of 0.5 ug/ml by CLSI broth microdilution method; set-up: scale not given: the % may be the effect or the level left
# [23] = system: Enterococcus faecium; assay: Antibacterial activity against Enterococcus faecium assessed as percent cumulative susceptible isolates at minimum inhibitory concentration of 0.06 ug/ml by CLSI broth microdilution method; set-up: scale not given: the % may be the effect or the level left
# [24] = system: Enterococcus faecium; assay: Antibacterial activity against Enterococcus faecium assessed as percent cumulative susceptible isolates at minimum inhibitory concentration of 8 ug/ml by CLSI broth microdilution method; set-up: scale not given: the % may be the effect or the level left
# [25] = system: Enterococcus faecium; assay: Antibacterial activity against Enterococcus faecium assessed as percent cumulative susceptible isolates at minimum inhibitory concentration of 64 ug/ml by CLSI broth microdilution method; set-up: scale not given: the % may be the effect or the level left
# [26] = system: Escherichia coli; assay: Antibacterial activity against Escherichia coli assessed as percent cumulative susceptible isolates at minimum inhibitory concentration of 128 ug/ml by CLSI broth microdilution method; set-up: scale not given: the % may be the effect or the level left
# [27] = system: Klebsiella pneumoniae; assay: Antibacterial activity against Klebsiella pneumoniae assessed as percent cumulative susceptible isolates at minimum inhibitory concentration of <=[…] by CLSI broth microdilution method; set-up: scale not given: the % may be the effect or the level left
# [28] = system: Klebsiella pneumoniae; assay: Antibacterial activity against Klebsiella pneumoniae assessed as percent cumulative susceptible isolates at minimum inhibitory concentration of 64 ug/ml by CLSI broth microdilution method; set-up: scale not given: the % may be the effect or the level left
# [29] = system: Klebsiella pneumoniae; assay: Antibacterial activity against Klebsiella pneumoniae assessed as percent cumulative susceptible isolates at minimum inhibitory concentration of 128 ug/ml by CLSI broth microdilution method; set-up: scale not given: the % may be the effect or the level left
# [30] = system: Klebsiella oxytoca; assay: Antibacterial activity against Klebsiella oxytoca assessed as percent cumulative susceptible isolates at minimum inhibitory concentration of 0.5 ug/ml by CLSI broth microdilution method; set-up: scale not given: the % may be the effect or the level left; how it was run: as §1
# [31] = system: Staphylococcus aureus; assay: Antibacterial activity against non-levofloxacin susceptible Staphylococcus aureus assessed as percent cumulative susceptible isolates at minimum inhibitory concentration of […] by CLSI broth microdilution method; set-up: scale not given: the % may be the effect or the level left
# [32] = system: Staphylococcus aureus; assay: Antibacterial activity against non-levofloxacin susceptible Staphylococcus aureus assessed as percent cumulative susceptible isolates at minimum inhibitory concentration of 2 ug/ml by CLSI broth microdilution method; set-up: scale not given: the % may be the effect or the level left
# [33] = system: Staphylococcus aureus; assay: Antibacterial activity against hospital-associated methicillin-resistant Staphylococcus aureus assessed as percent cumulative susceptible isolates at minimum inhibitory concentration of 1 ug/ml by CLSI broth microdilution method; set-up: scale not given: the % may be the effect or the level left; how it was run: as §1
# [34] = system: Staphylococcus aureus; assay: Antibacterial activity against hospital-associated methicillin-resistant Staphylococcus aureus assessed as percent cumulative susceptible isolates at minimum inhibitory concentration of 2 ug/ml by CLSI broth microdilution method; set-up: scale not given: the % may be the effect or the level left; how it was run: as §1
# [35] = system: Staphylococcus epidermidis; assay: Antibacterial activity against methicillin-susceptible Staphylococcus epidermidis assessed as percent cumulative susceptible isolates at minimum inhibitory concentration of […] by CLSI broth microdilution method; set-up: scale not given: the % may be the effect or the level left
# [36] = system: Staphylococcus epidermidis; assay: Antibacterial activity against methicillin-susceptible Staphylococcus epidermidis assessed as percent cumulative susceptible isolates at minimum inhibitory concentration of 0.03 ug/ml by CLSI broth microdilution method; set-up: scale not given: the % may be the effect or the level left
compound,measurement,setting,value
C[C@H]1COc2c(N3CCN(C)CC3)c(F)cc3c(=O)c(C(=O)O)cn1c23.C[C@H]1COc2c(N3CCN(C)CC3)c(F)cc3c(=O)c(C(=O)O)cn1c23.O [LEVOFLOXACIN],Activity,[1],3.8%
same,Activity,[2],92.3%
same,Activity,[3],22.8%
same,Activity,[4],10.5%
COc1c(N2C[C@@H](C)C[C@H](N)C2)ccc2c(=O)c(C(=O)O)cn(C3CC3)c12 [NEMONOXACIN],Activity,[5],33.3%
same,Activity,[6],19.2%
same,Activity,[7],24.2%
same,Activity,[8],2.5%
same,Activity,[9],18.5%
same,Activity,[10],98.8%
same,Activity,[11],78.1%
same,Activity,[12],3.8%
same,Activity,[13],92.3%
same,MIC,[14],≥ 4 µg/mL
same,MIC50,[15],0.25 µg/mL
same,MIC90,[15],0.5 µg/mL
same,MIC90,[16],0.015 µg/mL
same,MIC90,[17],1 µg/mL
same,MIC90,[18],≥ 8 µg/mL
same,MIC90,[19],≥ 4 µg/mL
same,RatioAUC/MIC,[20],98
same,Activity,[21],6.3%
same,Activity,[22],24.4%
same,Activity,[23],7.9%
same,Activity,[24],44.7%
same,Activity,[25],84.2%
same,Activity,[26],99.3%
same,Activity,[27],0.5%
same,Activity,[28],98.5%
same,Activity,[29],100%
same,Activity,[30],96.9%
same,Activity,[31],8.9%
same,Activity,[32],36.1%
same,Activity,[33],18.2%
same,Activity,[34],22.2%
same,Activity,[35],37.2%
same,Activity,[36],53.5%
